Test results taken from ChEMBL document CHEMBL2321691 (J Med Chem, 2013).
Activity calls are given as the source filed them. The calls are words filed in the database; no cut-off is given here.

Columns and labels:
HT-29 = assay: Cytotoxicity against human HT-29 cells assessed as growth inhibition after 72 hrs by XTT assay; format: functional, cell-based; settings: HT-29, 72 h
In short: (§1)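 Cells seeded at 1.5 x 10^3 per well (A549, HeLa, HT-29) or 3 x 10^3 (HL-60) in medium with 10% heat-inactivated FBS. Compound tested from 10-5 to 10-13 M for 72 h at 37 °C, then XTT readout. […] Triplicate wells, three experiments; mean ± S.D.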

HeLa [1] = assay: Inhibition of microtubule system in human HeLa cells at 10 nM after 18 hrs by confocal microscopic analysis; format: cell-based
In short: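 HeLa cells grown on poly-L-lysine coverslips and treated 18 h at 10^-8 M. Washed in HPEM (pH 6.6), fixed 15 min in 4% paraformaldehyde, permeabilized with 0.5% Triton X-100. Stained with anti-α-tubulin (1:150, 1 h), then CY3 anti-mouse IgG (1:100, 1 h, 4 °C). Imaged by confocal microscopy; representative of at least three experiments.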

[2] = Inhibition of bovine brain tubulin polymerization after 30 mins by spectrophotometry; set-up: species or system Bos taurus
In short: (§2)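 Bovine brain tubulin at 1.5 mg/mL, pH 6.7, in 0.1 M MES, 1 mM EGTA, 1 mM MgCl2, 1 mM β-ME, 1.5 mM GTP with ligand. Incubated 20 °C for 30 min, then on ice 10 min. Assembly read as the A450 rise on a shift from 4 to 38 °C; inhibition is plateau minus baseline against ligand-free control. IC50 from monoexponential fits.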

A549 = assay: Cytotoxicity against human A549 cells assessed as growth inhibition after 72 hrs by XTT assay; format: functional, cell-based; settings: A549, 72 h; in short: as §1
Bos taurus = species on record: Bos taurus; assay: Inhibition of bovine brain tubulin polymerization at 20 uM after 30 mins by spectrophotometry; in short: as §2
HL-60 = assay: Cytotoxicity against human HL60 cells assessed as growth inhibition after 72 hrs by XTT assay; format: functional, cell-based; settings: HL-60, 72 h; in short: as §1
HeLa [3] = assay: Cytotoxicity against human HeLa cells assessed as growth inhibition after 72 hrs by XTT assay
HeLa [4] = assay: Induction of apoptosis in human HeLa cells assessed as PARP cleavage at 50 nM by Western blotting analysis; format: functional, cell-based
In short: (§3)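 HeLa cells given 50 nM compound for several times; untreated controls run in parallel. About 5 x 10^6 cells lysed and run on reducing SDS gels (12% for caspase-3, 8% for PARP), then blotted to nitrocellulose. Probed overnight with anti-active caspase-3 (p19/p17) or C2.10 anti-PARP (116 kDa and p85), each 1:1000. β-actin loading control; ECL detection. Three experiments.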

HeLa [5] = assay: Induction of apoptosis in human HeLa cells assessed as processing of procaspase-3 into the p19/p17 active form at 50 nM by Western blotting analysis; format: functional, cell-based; in short: as §3
HeLa [6] = assay: Induction of apoptosis in human HeLa cells assessed as accumulation at sub-G0/G1 phase at 50 nM after 72 hrs by […] analysis; format: functional, cell-based
HeLa [7] = assay: Cell cycle arrest in human HeLa cells assessed as accumulation at G2/M phase at 10^-8 M incubated for 18 hrs by propidium iodide staining-based FACS flow cytometric analysis relative to control; format: functional
In short: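 HeLa cells treated 18 h at 10^-8 M, with untreated controls run in parallel. 2-4 x 10^5 cells fixed overnight in 70% ethanol at 4 °C, washed in PBS, then incubated 1 h at room temperature with 1 mg/mL RNAse A and 20 µg/mL propidium iodide. DNA content read by FACSCalibur flow cytometry; percentage of cells in G2/M. Representative of three experiments.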

HeLa [8] = assay: Induction of apoptosis in human HeLa cells at 50 nM after 72 hrs by […] analysis relative to control; format: functional
HeLa [9] = assay: Induction of apoptosis in human HeLa cells assessed as accumulation of DNA at sub-G0/G1 phase incubated for 24 hrs by propidium iodide staining-based FACS flow cytometric analysis relative to control; format: functional; settings: in the assay text read “72 hrs” for “24 hrs”
In short: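 Apoptosis counted as percentage of HeLa cells in the sub-G0/G1 peak. Cells fixed in 70% ethanol, stained 1 h with RNAse A (1 mg/mL) and propidium iodide (20 µg/mL), then read by flow cytometry. Time-course used 5-100 nM for 18-72 h.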

HeLa [10] = assay: Induction of apoptosis in human HeLa cells at 50 nM after 72 hrs by […] analysis in presence of caspase inhibitor z-VAD-fmk relative to control; format: functional

Row | SMILES | IC50 [2] [nM] | inhibition (Bos taurus) [%] | IC50 (HT-29) [nM] | inhibition (HeLa [1]) | IC50 (A549) [nM] | IC50 (HL-60) [nM] | IC50 (HeLa [3]) [nM] | Activity (HeLa [4]) | Activity (HeLa [5]) | Activity (HeLa [6]) | Activity (HeLa [7]) [%] | Activity (HeLa [8]) [%] | Activity (HeLa [9]) [%] | Activity (HeLa [10]) [%]
1 | COc1cc(C(=CC#N)c2ccc3c(c2)c(C#N)cn3C)cc(OC)c1OC | 4700 | 90 | 2.1 | Active | 4.9 | 4.8 | 3.5 | Active | Active | Active | >85 | – | – | –
2 | C=C(c1cc(OC)c(OC)c(OC)c1)c1ccc2c(c1)c(C=O)cn2C | 900 | 100 | 62 | Active | 3000 | 28 | 20 | – | – | – | – | – | – | –
3 | C=C(c1cc(OC)c(OC)c(OC)c1)c1ccc2c(c1)c(C(=O)O)cn2C | 5000 | 91 | 550 | – | 1100 | 1100 | 880 | – | – | – | – | – | – | –
4 | C=C(c1cc(OC)c(OC)c(OC)c1)c1ccc2c(c1)c(C(N)=O)cn2C | 900 | 93 | 0.51 | Active | 1.8 | 0.11 | 0.25 | Active | Active | Active | >85 | – | – | –
5 | COc1cc(C(=O)c2ccc3c(c2)c(C=O)cn3C)cc(OC)c1OC | 16900 | 61 | 3000 | – | > 10000 | 310 | 320 | – | – | – | – | – | – | –
6 | C=C(c1cc(OC)c(OC)c(OC)c1)c1ccc2c(c1)c(C#N)cn2C | 1200 | 93 | 3.9 | Active | 8.4 | 1.3 | 2.9 | Active | Active | Active | >83 | 19.5 | 20 | 5
7 | C=C(c1cc(OC)c(OC)c(OC)c1)c1ccc2c(ccn2C)c1 | 700 | 96 | 3.1 | – | 28 | 2.8 | 2.7 | – | – | – | – | – | – | –
8 | COc1cc(C(C)c2ccc3c(ccn3C)c2)cc(OC)c1OC (stereo not given) | 1000 | 100 | 3.8 | Active | 6.8 | 0.33 | 0.64 | Active | Active | Active | >85 | – | – | –
9 | COc1ccc(C(=CC=O)c2ccc3c(c2)c(C=O)cn3C)c(OC)c1OC | 5900 | 98 | 300 | – | 350 | 300 | 300 | – | – | – | – | – | – | –

Continued, in another order:

Row | IC50 [2] [nM] | inhibition (Bos taurus) [%] | SMILES | IC50 (HT-29) [nM] | inhibition (HeLa [1]) | IC50 (A549) [nM] | IC50 (HL-60) [nM] | IC50 (HeLa [3]) [nM] | Activity (HeLa [4]) | Activity (HeLa [5]) | Activity (HeLa [6]) | Activity (HeLa [7]) [%] | Activity (HeLa [8]) [%] | Activity (HeLa [9]) [%] | Activity (HeLa [10]) [%]
10 | 4000 | 98 | C=C(c1ccc2c(c1)c(C=O)cn2C)c1ccc(OC)c(OC)c1OC | 230 | Active | 1800 | 32 | 32 | – | – | – | – | – | – | –
11 | 2600 | 93 | C=C(c1cc(OC)c(OC)c(OC)c1)c1ccc2c(c1)c(C=NO)cn2C | 33 | Active | 30 | 21 | 6.2 | – | – | – | – | – | – | –
12 | 4700 | 97 | C=C(c1ccc2c(ccn2C)c1)c1ccc(OC)c(OC)c1OC | 310 | – | 730 | 280 | 32 | – | – | – | – | – | – | –
13 | 4000 | 95 | C=C(c1ccc2c(c1)c(C=NO)cn2C)c1ccc(OC)c(OC)c1OC | 320 | – | 290 | 270 | 34 | – | – | – | – | – | – | –
14 | 2200 | 89 | C=C(c1ccc2c(c1)c(C#N)cn2C)c1ccc(OC)c(OC)c1OC | 32 | – | 360 | 27 | 32 | – | – | – | – | – | – | –
